Measurements taken from ChEMBL document CHEMBL1149770, “Synthesis and antimicrobial studies of novel dichlorofluorophenyl containing aminotriazolothiadiazines” (2008).
In brackets after ≈: the same amount, converted by molar mass.

How the values were obtained:
Pseudomonas aeruginosa [1] = experiment: Antibacterial activity against Pseudomonas aeruginosa ATCC 27853 after 24 hrs by broth dilution technique; format: functional; conditions: ATCC 27853, 24 h
In short: (§1)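 MIC by broth dilution in nutrient broth with logarithmic serial twofold dilutions of compound. Inoculum approx. 5×10^5 c.f.u actively dividing bacteria. Incubated 24 h at 37 °C, growth monitored visually and spectrophotometrically. MIC taken as the lowest concentration (highest dilution) arresting growth. Ciprofloxacin reference.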

[2] = test system: Trichophyton mentagrophytes; experiment: Antifungal activity against Trichophyton mentagrophytes after 48 hrs […]; format: functional
Klebsiella pneumoniae [3] = experiment: Antibacterial activity against Klebsiella pneumoniae after 24 hrs by broth dilution technique; format: functional; in short: as §1
Aspergillus flavus [4] = experiment: Antifungal activity against Aspergillus flavus after 48 hrs […]; format: functional
Escherichia coli = experiment: Antibacterial activity against Escherichia coli ATCC 25922 after 24 hrs by broth dilution technique; format: functional; conditions: ATCC 25922, 24 h; in short: as §1
Talaromyces marneffei [5] = experiment: Antifungal activity against Penicillium marneffei after 48 hrs […]; format: functional
Candida albicans [6] = experiment: Antifungal activity against Candida albicans after 48 hrs […]; format: functional
Aspergillus fumigatus [7] = experiment: Antifungal activity against Aspergillus fumigatus after 48 hrs […]; format: functional
Staphylococcus aureus [8] = experiment: Antibacterial activity against Staphylococcus aureus ATCC 25923 after 24 hrs by broth dilution technique; format: functional; conditions: ATCC 25923, 24 h; in short: as §1
Aspergillus fumigatus [9] = experiment: Antifungal activity against Aspergillus fumigatus assessed as inhibition zone diameter […] by agar dilution method; format: functional
In short: (§2)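 Compounds in DMSO placed in punched wells on Sabouraud agar (peptone, glucose, agar, pH 5.7) lawned with saline spore suspension. Plates pre-dried 1 h at 37 °C. Controls in triplicate, incubation at 37 °C for 3-4 days, then inhibition zone diameter read in mm. Amphotericin B reference.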

[10] = test system: Trichophyton mentagrophytes; experiment: Antifungal activity against Trichophyton mentagrophytes assessed as inhibition zone diameter […] by agar dilution method; format: functional; in short: as §2
Aspergillus flavus [11] = experiment: Antifungal activity against Aspergillus flavus assessed as inhibition zone diameter […] by agar dilution method; format: functional; in short: as §2
Talaromyces marneffei [12] = experiment: Antifungal activity against Penicillium marneffei assessed as inhibition zone diameter […] by agar dilution method; format: functional; in short: as §2
Candida albicans [13] = experiment: Antifungal activity against Candida albicans assessed as inhibition zone diameter […] by agar dilution method; format: functional; in short: as §2
Streptococcus pyogenes [14] = experiment: Antibacterial activity against Streptococcus pyogenes assessed as inhibition zone diameter after 24 hrs by disc diffusion method
Staphylococcus aureus [15] = experiment: Antibacterial activity against Staphylococcus aureus ATCC 25923 assessed as inhibition zone diameter after 24 hrs […]; format: functional
In short: (§3)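 Disc diffusion on nutrient agar. Inoculum 1-2 × 10^7 c.f.u/ml (0.5 McFarland) spread over the plate surface. Sterile 6.25 mm filter-paper discs soaked in a known concentration of compound. Solvent and growth controls included. Plates incubated inverted 24 h at 37 °C, then inhibition zone diameter measured in mm. Ciprofloxacin reference.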

Streptococcus pyogenes [16] = experiment: Antibacterial activity against Streptococcus pyogenes after 24 hrs by broth dilution technique; format: functional; in short: as §1
Pseudomonas aeruginosa [17] = experiment: Antibacterial activity against Pseudomonas aeruginosa ATCC 27853 assessed as inhibition zone diameter after 24 hrs […]; format: functional; in short: as §3
Klebsiella pneumoniae [18] = experiment: Antibacterial activity against Klebsiella pneumoniae assessed as inhibition zone diameter after 24 hrs […]; format: functional; in short: as §3

Row | MIC (Pseudomonas aeruginosa [1]) | MIC [2] | MIC (Klebsiella pneumoniae [3]) | MIC (Aspergillus flavus [4]) | MIC (Escherichia coli) | MIC (Talaromyces marneffei [5]) | MIC (Candida albicans [6]) | MIC (Aspergillus fumigatus [7]) | MIC (Staphylococcus aureus [8]) | MIC (Streptococcus pyogenes [16]) | SMILES | inhibition zone (IZ) (Aspergillus fumigatus [9]) | inhibition zone (IZ) [10] | inhibition zone (IZ) (Aspergillus flavus [11]) | inhibition zone (IZ) (Talaromyces marneffei [12]) | inhibition zone (IZ) (Candida albicans [13]) | inhibition zone (IZ) (Streptococcus pyogenes [14]) | inhibition zone (IZ) (Staphylococcus aureus [15]) | inhibition zone (IZ) (Pseudomonas aeruginosa [17]) | inhibition zone (IZ) (Klebsiella pneumoniae [18])
1 | > 100 µg/mL | > 100 µg/mL | > 100 µg/mL | > 100 µg/mL | > 100 µg/mL | > 100 µg/mL | > 100 µg/mL | > 100 µg/mL | > 100 µg/mL |  | Cc1cccc(C)c1NC(=O)CSc1nnc(-c2cc(F)c(Cl)cc2Cl)n1N |  |  |  |  |  |  |  |  | 
2 | > 100 µg/mL | > 100 µg/mL | > 100 µg/mL | > 100 µg/mL | > 100 µg/mL | > 100 µg/mL | > 100 µg/mL | > 100 µg/mL | > 100 µg/mL |  | CCOc1ccc(NC(=O)CSc2nnc(-c3cc(F)c(Cl)cc3Cl)n2N)cc1 |  |  |  |  |  |  |  |  | 
3 | 12.5 µg/mL (≈ 27 µM) | 25 µg/mL (≈ 54 µM) | 12.5 µg/mL (≈ 27 µM) | > 100 µg/mL | 12.5 µg/mL (≈ 27 µM) | 12.5 µg/mL (≈ 27 µM) | > 100 µg/mL | 12.5 µg/mL (≈ 27 µM) | > 100 µg/mL |  | Fc1cc(-c2nnc3n2N=C(Nc2cccc(Cl)c2Cl)CS3)c(Cl)cc1Cl | 11 mm | 8 mm |  | 12 mm |  |  |  | 17 mm | 14 mm
4 | > 100 µg/mL | 12.5 µg/mL (≈ 27 µM) | > 100 µg/mL | > 100 µg/mL | 25 µg/mL (≈ 54 µM) | 25 µg/mL (≈ 54 µM) | 6.25 µg/mL (≈ 13.5 µM) | 25 µg/mL (≈ 54 µM) | > 100 µg/mL | 12.5 µg/mL (≈ 27 µM) | Fc1cc(-c2nnc3n2N=C(Nc2c(Cl)cccc2Cl)CS3)c(Cl)cc1Cl | 10 mm | 12 mm |  | 10 mm | 18 mm | 15 mm |  |  | 
5 | 6.25 µg/mL (≈ 14.1 µM) | > 100 µg/mL | 6.25 µg/mL (≈ 14.1 µM) | > 100 µg/mL | 6.25 µg/mL (≈ 14.1 µM) | > 100 µg/mL | > 100 µg/mL | > 100 µg/mL | 6.25 µg/mL (≈ 14.1 µM) | 6.25 µg/mL (≈ 14.1 µM) | COc1ccc(NC(=O)CSc2nnc(-c3cc(F)c(Cl)cc3Cl)n2N)cc1 |  |  |  |  |  | 23 mm | 24 mm | 32 mm | 21 mm

The next lines start with the compound.

Row | SMILES | MIC (Pseudomonas aeruginosa [1]) | MIC [2] | MIC (Klebsiella pneumoniae [3]) | MIC (Aspergillus flavus [4]) | MIC (Escherichia coli) | MIC (Talaromyces marneffei [5]) | MIC (Candida albicans [6]) | MIC (Aspergillus fumigatus [7]) | MIC (Staphylococcus aureus [8]) | MIC (Streptococcus pyogenes [16]) | inhibition zone (IZ) (Aspergillus fumigatus [9]) | inhibition zone (IZ) [10] | inhibition zone (IZ) (Aspergillus flavus [11]) | inhibition zone (IZ) (Talaromyces marneffei [12]) | inhibition zone (IZ) (Candida albicans [13]) | inhibition zone (IZ) (Streptococcus pyogenes [14]) | inhibition zone (IZ) (Staphylococcus aureus [15]) | inhibition zone (IZ) (Pseudomonas aeruginosa [17]) | inhibition zone (IZ) (Klebsiella pneumoniae [18])
6 | Nn1c(SCC(=O)Nc2cccc(Cl)c2Cl)nnc1-c1cc(F)c(Cl)cc1Cl | > 100 µg/mL | > 100 µg/mL | > 100 µg/mL | > 100 µg/mL | > 100 µg/mL | > 100 µg/mL | > 100 µg/mL | > 100 µg/mL | > 100 µg/mL |  |  |  |  |  |  |  |  |  | 
7 | Cc1cc(C)c(NC(=O)CSc2nnc(-c3cc(F)c(Cl)cc3Cl)n2N)c(C)c1 | > 100 µg/mL | 6.25 µg/mL (≈ 13.8 µM) | > 100 µg/mL | 6.25 µg/mL (≈ 13.8 µM) | > 100 µg/mL | 12.5 µg/mL (≈ 27.5 µM) | 12.5 µg/mL (≈ 27.5 µM) | 12.5 µg/mL (≈ 27.5 µM) | > 100 µg/mL |  | 15 mm | 17 mm | 23 mm | 13 mm | 11 mm |  |  |  | 
8 | Fc1ccc(NC2=Nn3c(nnc3-c3cc(F)c(Cl)cc3Cl)SC2)cc1 | 12.5 µg/mL (≈ 30.3 µM) | 6.25 µg/mL (≈ 15.2 µM) | 12.5 µg/mL (≈ 30.3 µM) | > 100 µg/mL | 6.25 µg/mL (≈ 15.2 µM) | 6.25 µg/mL (≈ 15.2 µM) | 12.5 µg/mL (≈ 30.3 µM) | 25 µg/mL (≈ 60.6 µM) | 12.5 µg/mL (≈ 30.3 µM) | 6.25 µg/mL (≈ 15.2 µM) | 6 mm | 18 mm |  | 19 mm | 14 mm | 22 mm | 15 mm | 24 mm | 16 mm
9 | Nn1c(SCC(=O)Nc2ccc(Cl)cc2Cl)nnc1-c1cc(F)c(Cl)cc1Cl | > 100 µg/mL | > 100 µg/mL | > 100 µg/mL | > 100 µg/mL | > 100 µg/mL | > 100 µg/mL | > 100 µg/mL | > 100 µg/mL | > 100 µg/mL |  |  |  |  |  |  |  |  |  | 
10 | Fc1ccc(NC2=Nn3c(nnc3-c3cc(F)c(Cl)cc3Cl)SC2)cc1Cl | 12.5 µg/mL (≈ 28 µM) | 25 µg/mL (≈ 56 µM) | 12.5 µg/mL (≈ 28 µM) | > 100 µg/mL | 6.25 µg/mL (≈ 14 µM) | 12.5 µg/mL (≈ 28 µM) | > 100 µg/mL | > 100 µg/mL | > 100 µg/mL | 6.25 µg/mL (≈ 14 µM) |  | 10 mm |  | 16 mm |  | 18 mm |  | 20 mm | 11 mm
11 | Cc1cc(C)c(NC2=Nn3c(nnc3-c3cc(F)c(Cl)cc3Cl)SC2)c(C)c1 | 25 µg/mL (≈ 57.3 µM) | 12.5 µg/mL (≈ 28.6 µM) | 25 µg/mL (≈ 57.3 µM) | > 100 µg/mL | 12.5 µg/mL (≈ 28.6 µM) | 12.5 µg/mL (≈ 28.6 µM) | 12.5 µg/mL (≈ 28.6 µM) | > 100 µg/mL | 6.25 µg/mL (≈ 14.3 µM) | 12.5 µg/mL (≈ 28.6 µM) |  | 14 mm |  | 11 mm | 13 mm | 15 mm | 23 mm | 16 mm | 8 mm
12 | Cc1cccc(NC2=Nn3c(nnc3-c3cc(F)c(Cl)cc3Cl)SC2)c1C | 25 µg/mL (≈ 59.2 µM) | > 100 µg/mL | 6.25 µg/mL (≈ 14.8 µM) | > 100 µg/mL | 12.5 µg/mL (≈ 29.6 µM) | 6.25 µg/mL (≈ 14.8 µM) | 25 µg/mL (≈ 59.2 µM) | 12.5 µg/mL (≈ 29.6 µM) | 6.25 µg/mL (≈ 14.8 µM) | 25 µg/mL (≈ 59.2 µM) | 16 mm |  |  | 18 mm | 10 mm | 10 mm | 25 mm | 12 mm | 19 mm
13 | O=C(O)c1cn(C2CC2)c2cc(N3CCNCC3)c(F)cc2c1=O [CIPROFLOXACIN] |  |  | 6.25 µg/mL (≈ 18.9 µM) |  |  |  |  |  |  | 6.25 µg/mL (≈ 18.9 µM) |  |  |  |  |  | 25 mm | 25 mm | 33 mm | 22 mm
14 | C[C@@H]1[C@H](O)[C@@H](C)/C=C/C=C/C=C/C=C/C=C/C=C/C=C/[C@H](O[C@@H]2O[C@H](C)[C@@H](O)[C@H](N)[C@@H]2O)C[C@@H]2O[C@](O)(C[C@@H](O)C[C@@H](O)[C@H](O)CC[C@@H](O)C[C@@H](O)CC(=O)O[C@H]1C)C[C@H](O)[C@H]2C(=O)O [AMPHOTERICIN B] |  | 6.25 µg/mL (≈ 6.76 µM) |  | 6.25 µg/mL (≈ 6.76 µM) |  | 6.25 µg/mL (≈ 6.76 µM) | 6.25 µg/mL (≈ 6.76 µM) | 6.25 µg/mL (≈ 6.76 µM) |  |  | 22 mm | 19 mm | 25 mm | 23 mm | 20 mm |  |  |  | 
